Tested on: U2OS
Assay: Multiplex assay against U2OS
Type: toxicity, cell-based
Settings: human
How it was run: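 Live cells were stained at seeding with Hoechst33342, BioTracker Green Microtubule Cytoskeleton Dye, MitoTracker Red and Annexin V Alexa Fluor 680, then imaged on a CQ1 microscope at 37°C and 5% CO2 after compound addition. CellPathfinder machine-learning gating split cells into Hoechst high-intensity objects or normal cells. Normal cells were split into healthy, pyknosed or fragmented nuclei, and pyknosed cells into mitotic or apoptotic. Tubulin, mitochondrial-mass and membrane-permeability phenotypes are per cents of healthy-nucleus cells.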

[1] = 12 h, 1 µM, compound concentration 1 uM, replicate 1
[2] = 12 h, 1 µM, compound concentration 1 uM, replicate 2
[3] = 12 h, 10 µM, compound concentration 10 uM, replicate 1
[4] = 12 h, 10 µM, compound concentration 10 uM, replicate 2
[5] = 24 h, 1 µM, compound concentration 1 uM, replicate 1
[6] = 24 h, 1 µM, compound concentration 1 uM, replicate 2
[7] = 24 h, 10 µM, compound concentration 10 uM, replicate 1
[8] = 24 h, 10 µM, compound concentration 10 uM, replicate 2
[9] = 48 h, 1 µM, compound concentration 1 uM, replicate 1
[10] = 48 h, 1 µM, compound concentration 1 uM, replicate 2
[11] = 48 h, 10 µM, compound concentration 10 uM, replicate 1
[12] = 48 h, 10 µM, compound concentration 10 uM, replicate 2

COc1cc(OC2CCN(C(C)=O)CC2)ccc1C(=O)N1CCC(N2C(=O)OCc3ccccc32)CC1
Population Apoptotic (%) [1]: 50% | Population Fragmented Nuclei (%) [1]: 22% | Population Healthy Nuclei (%) [1]: 67% | Population Hoechst High Intensity Objects (%) [1]: 0% | Population Membrane Permeable-Phenotype (%) [1]: 5% | Population Mitochondria Different-Phenotype (%) [1]: 3% | Population Mitotic Cells (%) [1]: 50% | Population Normal (%) [1]: 99% | Population Pyknosed Nuclei (%) [1]: 9% | Population Tubulin-Different-Phenotype (%) [1]: 3% | Total Cell Count [1]: 233 | Population Apoptotic (%) [2]: 66% | Population Fragmented Nuclei (%) [2]: 20% | Population Healthy Nuclei (%) [2]: 69% | Population Membrane Permeable-Phenotype (%) [2]: 11% | Population Mitochondria Different-Phenotype (%) [2]: 7% | Population Mitotic Cells (%) [2]: 33% | Population Tubulin-Different-Phenotype (%) [2]: 8% | Total Cell Count [2]: 130 | Population Apoptotic (%) [3]: 72% | Population Fragmented Nuclei (%) [3]: 23% | Population Healthy Nuclei (%) [3]: 62% | Population Hoechst High Intensity Objects (%) [3]: 6% | Population Membrane Permeable-Phenotype (%) [3]: 18% | Population Mitochondria Different-Phenotype (%) [3]: 6% | Population Mitotic Cells (%) [3]: 27% | Population Normal (%) [3]: 93% | Population Pyknosed Nuclei (%) [3]: 13% | Population Tubulin-Different-Phenotype (%) [3]: 12% | Total Cell Count [3]: 228 | Population Apoptotic (%) [4]: 87% | Population Fragmented Nuclei (%) [4]: 13% | Population Healthy Nuclei (%) [4]: 77% | Population Hoechst High Intensity Objects (%) [4]: 1% | Population Membrane Permeable-Phenotype (%) [4]: 21% | Population Mitochondria Different-Phenotype (%) [4]: 10% | Population Mitotic Cells (%) [4]: 12% | Population Normal (%) [4]: 98% | Population Pyknosed Nuclei (%) [4]: 9% | Population Tubulin-Different-Phenotype (%) [4]: 13% | Total Cell Count [4]: 85 | Population Apoptotic (%) [5]: 82% | Population Fragmented Nuclei (%) [5]: 20% | Population Healthy Nuclei (%) [5]: 71% | Population Hoechst High Intensity Objects (%) [5]: 1% | Population Membrane Permeable-Phenotype (%) [5]: 3% | Population Mitochondria Different-Phenotype (%) [5]: 2% | Population Mitotic Cells (%) [5]: 17% | Population Normal (%) [5]: 98% | Population Pyknosed Nuclei (%) [5]: 8% | Population Tubulin-Different-Phenotype (%) [5]: 2% | Total Cell Count [5]: 288 | Population Apoptotic (%) [6]: 76% | Population Fragmented Nuclei (%) [6]: 22% | Population Healthy Nuclei (%) [6]: 68% | Population Membrane Permeable-Phenotype (%) [6]: 7% | Population Mitochondria Different-Phenotype (%) [6]: 5% | Population Mitotic Cells (%) [6]: 23% | Population Tubulin-Different-Phenotype (%) [6]: 3% | Total Cell Count [6]: 163 | Population Apoptotic (%) [7]: 81% | Population Fragmented Nuclei (%) [7]: 21% | Population Healthy Nuclei (%) [7]: 60% | Population Hoechst High Intensity Objects (%) [7]: 5% | Population Membrane Permeable-Phenotype (%) [7]: 9% | Population Mitochondria Different-Phenotype (%) [7]: 9% | Population Mitotic Cells (%) [7]: 18% | Population Normal (%) [7]: 94% | Population Pyknosed Nuclei (%) [7]: 18% | Population Tubulin-Different-Phenotype (%) [7]: 4% | Total Cell Count [7]: 250 | Population Apoptotic (%) [8]: 71% | Population Fragmented Nuclei (%) [8]: 12% | Population Healthy Nuclei (%) [8]: 80% | Population Hoechst High Intensity Objects (%) [8]: 2% | Population Membrane Permeable-Phenotype (%) [8]: 10% | Population Mitochondria Different-Phenotype (%) [8]: 3% | Population Mitotic Cells (%) [8]: 28% | Population Normal (%) [8]: 97% | Population Pyknosed Nuclei (%) [8]: 7% | Population Tubulin-Different-Phenotype (%) [8]: 6% | Total Cell Count [8]: 99 | Population Apoptotic (%) [9]: 80% | Population Fragmented Nuclei (%) [9]: 17% | Population Healthy Nuclei (%) [9]: 77% | Population Hoechst High Intensity Objects (%) [9]: 3% | Population Membrane Permeable-Phenotype (%) [9]: 3% | Population Mitochondria Different-Phenotype (%) [9]: 1% | Population Mitotic Cells (%) [9]: 19% | Population Normal (%) [9]: 96% | Population Pyknosed Nuclei (%) [9]: 5% | Population Tubulin-Different-Phenotype (%) [9]: 2% | Total Cell Count [9]: 388 | Population Apoptotic (%) [10]: 65% | Population Fragmented Nuclei (%) [10]: 23% | Population Healthy Nuclei (%) [10]: 66% | Population Membrane Permeable-Phenotype (%) [10]: 10% | Population Mitochondria Different-Phenotype (%) [10]: 5% | Population Mitotic Cells (%) [10]: 35% | Population Pyknosed Nuclei (%) [10]: 9% | Population Tubulin-Different-Phenotype (%) [10]: 4% | Total Cell Count [10]: 213 | Population Apoptotic (%) [11]: 81% | Population Fragmented Nuclei (%) [11]: 19% | Population Healthy Nuclei (%) [11]: 66% | Population Hoechst High Intensity Objects (%) [11]: 5% | Population Membrane Permeable-Phenotype (%) [11]: 5% | Population Mitochondria Different-Phenotype (%) [11]: 4% | Population Mitotic Cells (%) [11]: 18% | Population Normal (%) [11]: 95% | Population Pyknosed Nuclei (%) [11]: 14% | Population Tubulin-Different-Phenotype (%) [11]: 3% | Total Cell Count [11]: 320 | Population Apoptotic (%) [12]: 100% | Population Fragmented Nuclei (%) [12]: 17% | Population Healthy Nuclei (%) [12]: 78% | Population Hoechst High Intensity Objects (%) [12]: 1% | Population Membrane Permeable-Phenotype (%) [12]: 14% | Population Mitochondria Different-Phenotype (%) [12]: 6% | Population Mitotic Cells (%) [12]: 0% | Population Normal (%) [12]: 98% | Population Pyknosed Nuclei (%) [12]: 3% | Population Tubulin-Different-Phenotype (%) [12]: 8% | Total Cell Count [12]: 130
